pEC50, pIC50, pKi: −log10 of the molar value. Values belong to the molecule of their own block, whether it stands above or below them. The source made the active and inactive calls. The calls are words filed in the database; no cut-off is given here.
Legend:
[1] = target: T1, Adrenergic receptor alpha-1 (Rattus norvegicus, UniProt P15823+P23944+P43140); assay: Displacement of [3H]prazosin from rat cerebral cortex adrenergic receptor alpha1 by liquid scintillation counting method
T1 sequence (P15823 whole entry): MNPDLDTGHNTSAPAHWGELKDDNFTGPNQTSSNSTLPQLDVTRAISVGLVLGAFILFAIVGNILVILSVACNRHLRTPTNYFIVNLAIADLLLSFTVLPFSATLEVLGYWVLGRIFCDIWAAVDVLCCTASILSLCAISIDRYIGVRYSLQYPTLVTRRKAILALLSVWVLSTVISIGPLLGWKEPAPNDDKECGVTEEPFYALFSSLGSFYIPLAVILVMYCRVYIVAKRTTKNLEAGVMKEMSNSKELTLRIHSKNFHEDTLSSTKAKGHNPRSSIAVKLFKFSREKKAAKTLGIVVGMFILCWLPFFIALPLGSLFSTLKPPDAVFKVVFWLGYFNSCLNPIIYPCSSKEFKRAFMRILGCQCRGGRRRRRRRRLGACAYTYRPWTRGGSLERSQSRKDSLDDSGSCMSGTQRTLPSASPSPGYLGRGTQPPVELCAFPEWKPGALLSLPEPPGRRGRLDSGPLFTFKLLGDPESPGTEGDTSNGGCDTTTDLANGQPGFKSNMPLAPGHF
T1 sequence (P23944 whole entry): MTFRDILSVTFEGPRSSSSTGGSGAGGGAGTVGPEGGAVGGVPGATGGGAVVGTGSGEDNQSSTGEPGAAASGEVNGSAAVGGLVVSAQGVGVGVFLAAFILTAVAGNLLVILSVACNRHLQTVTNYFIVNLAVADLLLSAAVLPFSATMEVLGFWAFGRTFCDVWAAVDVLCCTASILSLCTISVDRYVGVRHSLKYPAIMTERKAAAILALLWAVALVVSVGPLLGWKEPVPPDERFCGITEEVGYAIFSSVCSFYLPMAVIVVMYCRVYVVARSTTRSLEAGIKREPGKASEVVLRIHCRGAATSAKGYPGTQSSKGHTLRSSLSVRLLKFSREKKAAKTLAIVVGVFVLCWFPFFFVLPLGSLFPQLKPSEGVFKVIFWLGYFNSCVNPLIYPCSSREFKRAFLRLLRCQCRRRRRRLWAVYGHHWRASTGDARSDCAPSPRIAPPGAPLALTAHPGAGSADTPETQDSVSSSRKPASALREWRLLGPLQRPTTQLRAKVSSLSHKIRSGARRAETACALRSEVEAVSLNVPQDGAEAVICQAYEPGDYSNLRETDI
T1 sequence (P43140 whole entry): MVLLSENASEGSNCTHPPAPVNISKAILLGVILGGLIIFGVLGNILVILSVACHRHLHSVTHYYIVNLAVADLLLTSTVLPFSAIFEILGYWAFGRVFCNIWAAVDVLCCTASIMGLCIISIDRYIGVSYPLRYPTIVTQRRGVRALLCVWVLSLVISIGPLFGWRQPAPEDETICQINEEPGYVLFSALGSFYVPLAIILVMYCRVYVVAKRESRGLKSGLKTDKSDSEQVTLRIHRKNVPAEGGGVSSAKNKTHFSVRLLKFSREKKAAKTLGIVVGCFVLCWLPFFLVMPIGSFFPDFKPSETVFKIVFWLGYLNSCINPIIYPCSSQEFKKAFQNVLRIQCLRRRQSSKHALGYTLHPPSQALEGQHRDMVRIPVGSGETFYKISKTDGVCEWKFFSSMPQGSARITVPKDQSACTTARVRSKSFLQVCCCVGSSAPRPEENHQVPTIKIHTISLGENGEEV

[2] = target: T2, 5-hydroxytryptamine receptor 1A (Homo sapiens, UniProt P08908); assay: Binding affinity to 5-HT1A receptor (unknown origin)
T2 sequence (P08908 whole entry): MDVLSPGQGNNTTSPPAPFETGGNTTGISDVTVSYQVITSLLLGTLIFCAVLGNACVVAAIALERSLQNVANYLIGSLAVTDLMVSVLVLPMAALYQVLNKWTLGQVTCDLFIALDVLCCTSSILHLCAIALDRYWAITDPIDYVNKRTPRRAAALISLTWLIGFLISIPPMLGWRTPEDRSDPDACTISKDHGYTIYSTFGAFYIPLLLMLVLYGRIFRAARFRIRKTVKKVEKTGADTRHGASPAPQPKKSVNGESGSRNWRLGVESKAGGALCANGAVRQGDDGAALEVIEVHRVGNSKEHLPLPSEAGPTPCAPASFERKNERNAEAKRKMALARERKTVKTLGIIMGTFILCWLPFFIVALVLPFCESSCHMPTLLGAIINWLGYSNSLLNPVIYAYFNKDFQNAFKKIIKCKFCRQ

[3] = target: T3, 5-hydroxytryptamine receptor 7 (Homo sapiens, UniProt P34969); assay: biochemical; format: cell-based, CHO
[4] = target: T4, 5-hydroxytryptamine receptor 1A (Homo sapiens) (UniProt P08908); assay: Antagonist activity at human 5-HT1A receptor expressed in CHO-K1 cells co-expressing Galpha16 assessed as decrease in serotonin-induced calcium mobilization preincubated for 25 mins followed by serotonin challenge measured for 30 secs by aequorin-derived luminescence assay relative to control; format: functional, cell-based
T4 sequence (whole entry): T2 sequence (P08908 whole entry)

[5] = target: T5, 5-hydroxytryptamine receptor 2A (Homo sapiens, UniProt P28223); assay: biochemical; format: cell-based, HEK293
[6] = target: 5-hydroxytryptamine receptor 6 (Homo sapiens, UniProt P50406); assay: Displacement of [3H]LSD from recombinant human 5-HT6 receptor expressed in CHO cells cell membranes after 60 mins by liquid scintillation counting method
Mus musculus [7] = assay: Antidepressant-like activity in Albino Swiss CD-1 mouse assessed as immobility time at 5 mg/kg, ip administered 30 mins prior to test measured for last 4 mins of 6 mins observation by forced swim test (reference value: 153.9 to 201.9 secs); format: functional
Mus musculus [8] = assay: Toxicity in Albino Swiss CD-1 mouse assessed as effect on locomotory activity at 5 to 10 mg/kg, ip administered for 30 mins prior to test measured for 1 min; format: organism-based; settings: in vivo
Outline: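 Mice dosed i.p. 30 min before test; vehicle groups received 0.9% NaCl. Spontaneous locomotion scored as number of crossings during a 1-min session. Each dose compared with its own vehicle group by Student t-test; mean ± SEM, n = 8–10 mice per group.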

[9] = target: T5, 5-hydroxytryptamine receptor 2A; assay: Antagonist activity at human 5-HT2A receptor expressed in CHO-K1 cells co-expressing Galpha16 assessed as decrease in serotonin calcium mobilization preincubated for 30 mins followed by serotonin challenge measured for 30 secs by aequorin-derived luminescence assay; format: functional, cell-based
[10] = target: T3, 5-hydroxytryptamine receptor 7; assay: Agonist activity at human 5-HT7 receptor expressed in CHO-K1 cells assessed as increase in serotonin-induced cAMP level after 1 hr by TR-FRET assay relative to serotonin; format: functional, cell-based
D(2) dopamine receptor [11] = target: T6, D(2) dopamine receptor (Homo sapiens, UniProt P14416); assay: Agonist activity at human D2 receptor expressed in CHO-K1 cells co-expressing Galphaqi5 assessed as increase apomorphine-induced calcium mobilization measured for 30 secs by aequorin-derived luminescence assay relative to apomorphine; format: functional, cell-based
[12] = target: T3, 5-hydroxytryptamine receptor 7; assay: Antagonist activity at human 5-HT7 receptor expressed in CHO-K1 cells assessed as decrease in serotonin-induced cAMP level after 1 hr by TR-FRET assay; format: functional, cell-based
Mus musculus [13] = assay: Antidepressant-like activity in Albino Swiss CD-1 mouse assessed as immobility time at 10 mg/kg, ip administered 30 mins prior to test measured for last 4 mins of 6 mins observation by forced swim test (reference value: 153.9 to 201.9 secs); format: functional
D(2) dopamine receptor [14] = target: T6, D(2) dopamine receptor; assay: Displacement of [3H]methylspiperonee from recombinant human D2 receptor expressed in HEK293 cells cell membranes after 60 mins by liquid scintillation counting method
D(2) dopamine receptor [15] = target: T6, D(2) dopamine receptor; assay: Agonist activity at human D2 receptor expressed in CHO-K1 cells co-expressing Galphaqi5 assessed as increase in calcium mobilization measured for 30 secs by aequorin-derived luminescence assay; format: functional, cell-based
[16] = target: T2, 5-hydroxytryptamine receptor 1A; assay: (§1) Antagonist activity at human 5-HT1A receptor expressed in CHO-K1 cells co-expressing Galpha16 assessed as decrease in serotonin calcium mobilization preincubated for 25 mins followed by serotonin challenge measured for 30 secs by aequorin-derived luminescence assay; format: functional, cell-based
[17] = target: T4, 5-hydroxytryptamine receptor 1A (Homo sapiens); assay: as §1; format: functional, cell-based
[18] = target: T7, Alpha-1A adrenergic receptor (Homo sapiens, UniProt P35348); assay: Displacement of [3H]prazosin from recombinant human alpha1 adrenoceptor expressed in CHO cell membranes after 30 mins by liquid scintillation counting method
T7 sequence (P35348 whole entry): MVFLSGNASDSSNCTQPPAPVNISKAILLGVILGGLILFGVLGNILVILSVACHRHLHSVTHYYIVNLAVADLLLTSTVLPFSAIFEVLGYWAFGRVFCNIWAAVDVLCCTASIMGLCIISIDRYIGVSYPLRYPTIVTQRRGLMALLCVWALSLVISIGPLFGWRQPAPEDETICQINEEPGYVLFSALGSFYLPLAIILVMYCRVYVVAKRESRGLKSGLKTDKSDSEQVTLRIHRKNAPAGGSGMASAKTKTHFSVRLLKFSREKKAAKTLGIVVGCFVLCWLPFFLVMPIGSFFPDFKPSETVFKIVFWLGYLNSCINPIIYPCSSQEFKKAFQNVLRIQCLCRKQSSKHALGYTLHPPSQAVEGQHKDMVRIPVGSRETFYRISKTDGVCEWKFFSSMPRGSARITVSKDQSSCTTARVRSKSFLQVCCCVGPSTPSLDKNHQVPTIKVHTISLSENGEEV

Mus musculus [19] = assay: Antidepressant-like activity in Albino Swiss CD-1 mouse assessed as immobility time at 20 mg/kg, ip administered 30 mins prior to test measured for last 4 mins of 6 mins observation by forced swim test (reference value: 153.9 to 201.9 secs); format: functional
[20] = target: T3, 5-hydroxytryptamine receptor 7; assay: Antagonist activity at human 5-HT7 receptor expressed in CHO-K1 cells assessed as decrease in serotonin-induced cAMP level after 1 hr by TR-FRET assay relative to control; format: functional, cell-based
[21] = target: T2, 5-hydroxytryptamine receptor 1A; assay: Displacement of [3H]8-OH-DPAT from recombinant human 5-HT1A receptor expressed in HEK293 cell membranes after 60 mins by liquid scintillation counting method
[22] = target: T4, 5-hydroxytryptamine receptor 1A (Homo sapiens); assay: Agonist activity at human 5-HT1A receptor expressed in CHO-K1 cells co-expressing Galpha16 assessed as increase in calcium mobilization measured for 30 secs by aequorin-derived luminescence assay relative to serotonin; format: functional, cell-based
Mus musculus [23] = assay: Anxiolytic-like activity in Albino Swiss CD-1 mouse assessed as increase in number of punished crossings at 5 to 10 mg/kg, ip administered for 30 mins prior to test measured for 1 min by four-plate test; format: functional, organism-based
Outline: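 Four-plate test in mice, i.p., 30 min before test; vehicle 0.9% NaCl; doses 1.25–10 mg/kg; number of punished crossings counted; mean ± SEM, n = 8–10 mice per group; ANOVA F statistics.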

T6 sequence (P14416 whole entry): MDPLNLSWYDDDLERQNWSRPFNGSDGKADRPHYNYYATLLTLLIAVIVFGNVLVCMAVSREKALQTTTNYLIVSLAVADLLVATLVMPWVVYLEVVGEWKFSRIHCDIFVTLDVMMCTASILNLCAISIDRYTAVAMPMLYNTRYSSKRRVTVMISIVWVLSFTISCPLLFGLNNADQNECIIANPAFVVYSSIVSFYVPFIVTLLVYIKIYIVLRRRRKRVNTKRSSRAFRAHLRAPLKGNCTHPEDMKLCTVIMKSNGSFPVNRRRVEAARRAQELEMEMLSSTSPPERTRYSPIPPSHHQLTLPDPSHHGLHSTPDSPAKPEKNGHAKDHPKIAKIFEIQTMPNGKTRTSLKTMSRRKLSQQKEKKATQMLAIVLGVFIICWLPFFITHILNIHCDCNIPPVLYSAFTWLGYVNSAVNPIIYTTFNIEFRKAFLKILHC
T3 sequence (P34969 whole entry): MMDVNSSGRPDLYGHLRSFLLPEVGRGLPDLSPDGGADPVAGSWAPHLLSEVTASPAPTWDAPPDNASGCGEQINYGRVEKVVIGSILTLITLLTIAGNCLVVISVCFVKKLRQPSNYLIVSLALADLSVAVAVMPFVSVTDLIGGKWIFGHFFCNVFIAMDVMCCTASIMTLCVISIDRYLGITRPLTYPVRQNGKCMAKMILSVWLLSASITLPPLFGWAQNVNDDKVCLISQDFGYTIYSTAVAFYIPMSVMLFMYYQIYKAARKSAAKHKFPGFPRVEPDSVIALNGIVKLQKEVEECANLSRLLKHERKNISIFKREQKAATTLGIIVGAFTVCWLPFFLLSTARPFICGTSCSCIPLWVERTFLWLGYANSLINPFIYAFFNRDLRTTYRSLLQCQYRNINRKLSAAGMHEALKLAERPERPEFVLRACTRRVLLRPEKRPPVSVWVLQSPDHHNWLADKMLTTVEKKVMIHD
T5 sequence (P28223 whole entry): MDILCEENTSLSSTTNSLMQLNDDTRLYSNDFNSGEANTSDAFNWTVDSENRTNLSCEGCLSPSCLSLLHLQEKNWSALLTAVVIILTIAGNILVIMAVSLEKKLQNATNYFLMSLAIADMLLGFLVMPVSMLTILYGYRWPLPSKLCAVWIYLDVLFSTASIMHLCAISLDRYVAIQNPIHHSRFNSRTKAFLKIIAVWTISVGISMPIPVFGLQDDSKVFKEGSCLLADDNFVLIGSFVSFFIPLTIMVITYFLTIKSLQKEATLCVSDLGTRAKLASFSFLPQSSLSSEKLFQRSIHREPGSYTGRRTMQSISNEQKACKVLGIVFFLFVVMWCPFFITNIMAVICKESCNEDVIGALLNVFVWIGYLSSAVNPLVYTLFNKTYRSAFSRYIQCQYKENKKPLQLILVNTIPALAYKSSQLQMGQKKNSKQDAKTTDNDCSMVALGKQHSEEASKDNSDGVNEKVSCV
Sequence of 5-hydroxytryptamine receptor 6 (P50406 whole entry): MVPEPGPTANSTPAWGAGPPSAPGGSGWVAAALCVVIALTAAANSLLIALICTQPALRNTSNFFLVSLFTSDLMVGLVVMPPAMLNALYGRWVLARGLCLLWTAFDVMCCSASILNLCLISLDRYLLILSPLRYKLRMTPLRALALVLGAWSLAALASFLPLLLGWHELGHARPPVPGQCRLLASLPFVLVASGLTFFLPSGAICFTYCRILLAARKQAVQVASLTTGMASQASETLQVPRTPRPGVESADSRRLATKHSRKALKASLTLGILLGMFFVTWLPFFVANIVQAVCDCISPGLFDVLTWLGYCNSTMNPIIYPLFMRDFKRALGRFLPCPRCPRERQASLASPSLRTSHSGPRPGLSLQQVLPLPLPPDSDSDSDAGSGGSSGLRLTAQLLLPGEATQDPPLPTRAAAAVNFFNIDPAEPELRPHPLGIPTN

Ki [1]: 127.9 nM
pKi [2]: 6.67
Compound: COc1ccccc1N1CCN(CCCNc2cc(=O)n(C)c(=O)n2C)CC1

pKi [3]: 7.05
Emax [4]: 6%
pKi [5]: 7.12
pKi [6]: < 5.30
pIC50 [9]: 4.07
Emax [10]: 11%
Emax (D(2) dopamine receptor [11]): 48%
pIC50 [12]: 5.24
Kb [12]: 2460 nM
pKi (D(2) dopamine receptor [14]): 6.52
pEC50 (D(2) dopamine receptor [15]): 6.12
pIC50 [16]: 6.54
Kb [17]: 71.5 nM
pKi [18]: 7.03
Emax [20]: 15%
pKi [21]: 7.70
Emax [22]: 11%
Compound: Cc1cc(OCCCN2CCN(c3ccccc3)CC2)ccc1Cl.Cl.Cl
Time (Mus musculus [7]): 189.1 s
Activity (Mus musculus [8]): Non-Toxic
Time (Mus musculus [13]): 188.9 s
Time (Mus musculus [19]): 172.1 s
Activity (Mus musculus [23]): inactive

Source: ChEMBL document CHEMBL4190389, “Synthesis and activity of di- or trisubstituted N-(phenoxyalkyl)- or N-{2-[2-(phenoxy)ethoxy]ethyl}piperazine derivatives on the central nervous system” (Bioorg Med Chem Lett, 2018)
